Data: publication PMC9883262 (Molecular Metabolism, 2023)

Tested on: MMP-9 secreted by MCF-7 cells
Test: Gelatin zymography MMP-9 secretion, MCF-7
Type: cell-based
Conditions: 80 nM PMA, serum-free medium, MCF-7, vs basal (MMP-9 not detectable)
In short: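 Cells attached overnight, then treated 24 or 48 h with test compound or DMSO vehicle in serum-free medium. Conditioned medium was acetone-precipitated (4 volumes, −20 °C, 2 h), and pellets were taken up in non-reducing SDS buffer. Samples were run on a 7.5% gel with 1 mg/mL gelatin, washed in Triton X-100/CaCl2/ZnCl2, incubated overnight at 37 °C, and Coomassie-stained. Mean ± SD of three independent experiments.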

SMILES: CCCCCCCCCCCCCC(=O)O[C@@H]1[C@@H](C)[C@@]2(O)[C@@H](C=C(CO)C[C@]3(O)C(=O)C(C)=C[C@@H]23)[C@@H]2C(C)(C)[C@]12OC(C)=O [PMA, phorbol 12-myristate 13-acetate]
- secreted MMP-9 level, PMA stimulation: drastically increased
